Assay outcomes: PubChem, The Scripps Research Institute Molecular Screening Center
TAAR1 antagonist: antagonists of human TAAR1. CHO RD-HGA16 TAAR1, Fluo-8 calcium fluorescence, antagonist. inhibition, % at 3 µM. actives 1.5% (n = 360,000);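 active = inhibition above a per-plate cutoff, the mean inhibition of test compounds on that plate plus 3 SD, cut at about 49% in these data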
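System: RD-HGA16 CHO cells with stable hTAAR1 and Gα16 | Probe or stimulus: EC80 β-phenethylamine stimulus | Dosing: 3 µM, single point | Times: Dye loading 75 min at 37 °C, then 30 min room temperature | Measured by: Fluo-8 calcium-sensitive fluorescence | Read-out basis: % inhibition of agonist calcium response | Replicates: n of 1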
OX1R antag-1: blocks the human orexin 1 receptor. inhibition, % at 5 µM. CHO/OX1R cells, Fluo-8 calcium fluorescence, orexin A. actives 0.43% (n = 330,000);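 active = inhibition above its plate's threshold, mean inhibition of all tested compounds on the plate plus 3 SD, cut at about 37% in these data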
Target sequence (O43613 whole entry, looked up): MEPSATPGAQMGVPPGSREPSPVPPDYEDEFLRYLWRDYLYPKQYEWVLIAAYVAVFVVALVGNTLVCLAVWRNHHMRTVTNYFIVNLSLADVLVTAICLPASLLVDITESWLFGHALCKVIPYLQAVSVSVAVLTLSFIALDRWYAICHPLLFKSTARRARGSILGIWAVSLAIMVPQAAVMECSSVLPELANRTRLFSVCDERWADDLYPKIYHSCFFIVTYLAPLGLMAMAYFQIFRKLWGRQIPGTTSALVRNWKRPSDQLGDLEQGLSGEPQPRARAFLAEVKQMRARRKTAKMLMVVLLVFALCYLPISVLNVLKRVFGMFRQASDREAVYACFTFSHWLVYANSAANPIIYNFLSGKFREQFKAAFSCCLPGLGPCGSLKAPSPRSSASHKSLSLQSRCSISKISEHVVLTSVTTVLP
GPR7 antag: antagonists of human GPR7 (neuropeptides B/W receptor 1). P48145. GPR7-expressing cells, fluorescence antagonist assay. inhibition, % at 4.4 µM. actives 1.1% (n = 290,000); in the data active = inhibition above about 16%, passing the limit was not always enough;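 note: cells stimulated with the agonist NPW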
CHO parental Ca: signal in parental CHO cells, OX1R antagonist counter-screen; AID 463079; actives 0.63% (n = 330,000); parental CHO-K1, ATP-induced calcium, Fluo-8 fluorescence; inhibition, % at 5.6 µM;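 active = inhibition above that plate's mean sample inhibition plus 3 SD, cut at about 26% in these data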
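Material: parental CHO cells / Compound: single nominal dose of 5.6 µM per compound / Signal: Fluo-8 fluorescence / Replicates: singlicate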
TAAR1 agonist: human TAAR1 agonism. Q96RJ0. CHO RD-HGA16 TAAR1, Fluo-8 calcium fluorescence; vehicle wells 0%, saturating PEA agonist 100%. activation, % at 3 µM. actives 0.99% (n = 360,000). AID 624467;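 active = activation above the mean activation of all test compounds in the run plus 3 SD, cut at about 38% in these data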
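test system = CHO RD-HGA16 cells carrying human TAAR1 plus Gα16 | schedule = 17-24 h seeding, 75 min 37 °C dye, 30 min RT | compound dosing = 3 µM single concentration | control set = DMSO and PEA EC100 | replicates = n 1 | signal = Fluo-8 fluorescence, 5 s baseline then 140 s kinetic read | measure = percent activation vs PEA EC100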
OX1R antag-2: antagonists of human orexin 1 receptor (OX1R) | O43613 | actives 1.8% (n = 330,000) | inhibition, % at 6.6 µM | OX1R-expressing cells, FRET antagonist read-out; in the data active = inhibition mostly above about 38%, no sharp cut-off; inactive = mostly below about 40%
TAAR1 ag confirm: confirmation of human TAAR1 agonists | AID 651783 | actives 82% (n = 2,400) | shares compounds with TAAR1 agonist | CHO RD-HGA16 TAAR1, Fluo-8 calcium fluorescence; scaled: DMSO 0%, maximal phenethylamine 100% | activation, % at 3 µM;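 active = activation above a cutoff set at the run's mean compound activation plus 3 SD, cut at about 39% in these data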
Ga16 ag counter: nonselective agonism, TAAR1 counter-screen. shares compounds with TAAR1 agonist. CHO-Ga16 parental, Fluo-8 calcium fluorescence; normalized to maximal ATP response, DMSO zero. activation, % at 3 µM. actives 50% (n = 2,400). AID 651787;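 active = activation above the run cutoff, the mean activation over all tested wells plus 3 SD, cut at about 12% in these data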
TAAR1 desens: counter-screen for human TAAR1 agonists: agonists that desensitize TAAR1; shares compounds with TAAR1 agonist; CHO RD-HGA16 hTAAR1, Fluo-8 calcium, beta-PEA response inhibition; inhibition, % at 3 µM; actives 46% (n = 2,400); AID 651951;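 active = inhibition above the run cutoff, the mean inhibition of all test compounds plus 3 SD, cut at about 49% in these data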;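 note: beta-PEA stimulus applied at its EC80; loss of beta-PEA calcium signal after compound pretreatment read as receptor desensitization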
Ga16 antag count: nonselective Ga16 antagonist in TAAR1 agonist counter-screen; CHO-Ga16 ATP-induced calcium, Fluo-8 fluorescence; actives 39% (n = 2,400); inhibition, % at 3 µM; shares compounds with TAAR1 agonist; AID 651952;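 active = inhibition above the plate's mean compound inhibition plus 3 SD, computed per plate, cut at about 22% in these data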
Large screens that a line does not name were inactive (follow-up assays come after a bar, where shown). Shown are actives, neighbours in structure and some others; about 4.6% of the full set was active somewhere.

C[C@@H]1CN([C@@H](C)CO)C(=O)CCCn2cc(nn2)CO[C@H]1CN(C)C(=O)Nc1ccc2c(c1)OCCO2	none (no result: OX1R antag-1, GPR7 antag, CHO parental Ca, OX1R antag-2)
CCOc1ccc(-c2c(C(=O)N/N=C(\C)c3cccs3)nnn2-c2nonc2N)cc1	TAAR1 agonist 85 | TAAR1 ag confirm 98 | Ga16 ag counter 63 | TAAR1 desens inactive | Ga16 antag count inactive
COc1cccc(NC(=O)COC(=O)C2CC(=O)N(c3ccc(C)cc3)C2)c1 (configuration not stated)	none (no result: GPR7 antag)
COc1ccc(CCN2CCC(Nc3nc4ccccc4n3Cc3ccc(F)cc3)CC2)cc1	TAAR1 agonist 59 | TAAR1 ag confirm 54 | Ga16 ag counter 20 | TAAR1 desens inactive | Ga16 antag count inactive
COCCCn1cnn2c(=O)c3ccccc3nc2c1=O	none (no result: OX1R antag-1, GPR7 antag, CHO parental Ca, OX1R antag-2)
COc1ccc(C(=O)N2CCC2(C)C(=O)NC(C)C)cc1OC (configuration not stated)	none (no result: OX1R antag-1, GPR7 antag, CHO parental Ca, OX1R antag-2)
CCOC(=O)C(NC(C)=O)(N1CCc2ccccc2C1)C(F)(F)F (configuration not stated)	TAAR1 antagonist 93, TAAR1 agonist 103 | TAAR1 ag confirm 108 | Ga16 ag counter inactive | TAAR1 desens 98 | Ga16 antag count inactive
CCN(CC)c1ncc(C#N)c(N)n1	none
Cn1c(CC(=O)Nc2ccc(Cl)c(Cl)c2)n[nH]c1=S	none
CC(=NCCc1ccccc1)C1=C(O)CSC1=O	TAAR1 antagonist 74.7, TAAR1 agonist 93.0 | TAAR1 ag confirm 84.0 | Ga16 ag counter inactive | TAAR1 desens 56.5 | Ga16 antag count inactive
CCOc1ccc(-c2c(C(=O)N/N=C(\C)c3ccco3)nnn2-c2nonc2N)cc1	TAAR1 agonist 115 | TAAR1 ag confirm 101 | Ga16 ag counter 67 | TAAR1 desens inactive | Ga16 antag count inactive
O=[N+]([O-])C1=CC=C2C(=NC3(CCCCC3)N2O)C1=NC1CCCCC1	none
COc1ccc(NC(=O)N2CCc3ccccc3C2)cc1OC	TAAR1 agonist 58.9 | TAAR1 ag confirm 66.0 | Ga16 ag counter inactive | TAAR1 desens inactive | Ga16 antag count inactive
CCOC(=O)[C@]12CCC=C1N(Cc1cccc3ccccc13)C(=O)[C@H](CC(=O)NCc1ccc(OC)c(OC)c1)C2	none (no result: OX1R antag-1, GPR7 antag, CHO parental Ca, OX1R antag-2)
O=C(Cc1ccc(NC(=O)C2CCCN(C(=O)c3ccccc3)C2)cc1)Nc1cccc(C(=O)N2CCCCC2)c1 (configuration not stated)	none (no result: OX1R antag-1, GPR7 antag, CHO parental Ca, OX1R antag-2)
O=C(NCCc1ccccc1)c1ccc(=O)oc1	TAAR1 agonist 61 | TAAR1 ag confirm 67 | Ga16 ag counter 14 | TAAR1 desens inactive | Ga16 antag count inactive
COc1cc2c(cc1OC)C(C(=O)O)C(c1ccc3c(c1)OCO3)N(C)C2=O (configuration not stated)	none (no result: OX1R antag-1, GPR7 antag, CHO parental Ca, OX1R antag-2)
Cc1nc(SCc2ccc(Cl)c(Cl)c2)n[nH]1	none (no result: OX1R antag-1, CHO parental Ca, OX1R antag-2)
O=C(Nc1ccc(Cl)c([N+](=O)[O-])c1)c1ccc(NCCCN2CCOCC2)c([N+](=O)[O-])c1	TAAR1 antagonist 91.1, CHO parental Ca 42.4, TAAR1 agonist 75.5 | TAAR1 ag confirm 76.8 | Ga16 ag counter 28.0 | TAAR1 desens 98.8 | Ga16 antag count 35.2
COc1ccc(OC)c(NC(=O)N2CCc3ccccc3C2)c1	TAAR1 agonist 43.5 | TAAR1 ag confirm 56.6 | Ga16 ag counter inactive | TAAR1 desens inactive | Ga16 antag count inactive
Cc1cnc(Sc2ncccc2[N+](=O)[O-])nc1	none
